Data on 12 compounds can be found in ChEMBL document CHEMBL1122079, “Tryptophan analogues. 1. Synthesis and antihypertensive activity of positional isomers” (1982).

The test system of assay [1] is Felis catus. As to the kind of experiment: Change in blood pressure in normotensive anesthetized cat. It is filed as functional. Summed up: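 Normotensive cats of either sex (2-4 kg) anesthetized with α-chloralose (80 mg/kg iv). Trachea, femoral artery and jugular vein cannulated. Compound given iv at 10 mg/kg, with 1 mg/kg iv used in one case. Mean blood pressure recorded by pressure transducer before and 30 min after dosing, reported as decrease in mmHg.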

Assay [2] concerns Rattus norvegicus. Put plainly: Antihypertensive activity in renal hypertensive rats 6 hr after oral administration (10 mg/Kg). It is filed as functional. Summed up: (§1)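 Renal hypertensive rats (5 or 10 per group), 10 mg/kg given orally. Systolic pressure measured indirectly by tail occluding cuff with pulse sensor, once before dosing as control and again at 1, 2, 4, 6 and 8 h. Values are changes in mean systolic pressure from control (mmHg). Significance of control vs posttreatment assessed by Wilcoxon's signed rank test (p < 0.05).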

Assay [3] relates to Rattus norvegicus. As to the kind of experiment: Antihypertensive activity in renal hypertensive rats 8 hr after oral administration (10 mg/Kg). It is filed as functional. A digest of the protocol: as §1
Assay [4] relates to Rattus norvegicus. As to the kind of experiment: Antihypertensive activity in renal hypertensive rats 1 hr after oral administration (10 mg/Kg). It is filed as functional. A digest of the protocol:
as §1

The subject of assay [5] is Rattus norvegicus. Put plainly: Antihypertensive activity in renal hypertensive rats 2 hr after oral administration (10 mg/Kg). It is filed as functional. A digest of the protocol:
as §1

Assay [6] has as its system Rattus norvegicus. As to the kind of experiment: Antihypertensive activity in renal hypertensive rats 4 hr after oral administration (10 mg/Kg). It is filed as functional. Summed up:
as §1

Assay [7] relates to Felis catus. As to the kind of experiment: Control blood pressure in normotensive anesthetized cat at dose 10 mg/Kg iv.

For `COC(=O)C(CN)c1c[nH]c2cc(OC)c(OC)cc12.Cl` (centres undefined), the BP in assay [1] was -16 mmHg; in assay [2], -7 mmHg; in assay [3], -2 mmHg; in assay [4], -15 mmHg; in assay [5], -2 mmHg; in assay [6], -4 mmHg. Besides, in assay [7], the “control BP” value is recorded as 160 mmHg.
In the case of `CCOC(=O)C(CN)c1c[nH]c2ccc(Br)cc12.Cl` (centres undefined), the BP is given as -18 mmHg in assay [1]; -3 mmHg in assay [2]; 1 mmHg in assay [3]; -3 mmHg in assay [4]; -7 mmHg in assay [5]; -2 mmHg in assay [6]. Further, in assay [7], the “control BP” value is recorded as 143 mmHg.
For `COC(=O)C(CN)c1c[nH]c2ccc(F)cc12.Cl` (centres undefined), the BP in assay [1] is reported as -30 mmHg; in assay [2] it was -4 mmHg; in assay [3], 1 mmHg; in assay [4], -28 mmHg; in assay [5], -18 mmHg; in assay [6], -9 mmHg. The “control BP” value in assay [7] is on record as 133 mmHg.
With `NCC(CC(=O)O)c1c[nH]c2ccccc12` (centres undefined), the BP is recorded as -11 mmHg in assay [1]; -14 mmHg in assay [2]; 1 mmHg in assay [3]; -11 mmHg in assay [4]; -3 mmHg in assay [5]; -3 mmHg in assay [6]. In addition, in assay [7], the “control BP” value worked out at 152 mmHg.
For `COc1ccc2[nH]cc(C(CN)c3nnn[nH]3)c2c1` (centres undefined), the BP is recorded as -4 mmHg in assay [1]; 3 mmHg in assay [2]; 13 mmHg in assay [3]; -2 mmHg in assay [4]; 5 mmHg in assay [5]; -2 mmHg in assay [6]. Further, the “control BP” value in assay [7] is 167 mmHg.
As to `NCC(CC(=O)O)c1c[nH]c2cc(Cl)ccc12` (centres undefined), the BP in assay [1] is 5 mmHg; in assay [2], -9 mmHg; in assay [3], -2 mmHg; in assay [4] it was 2 mmHg; in assay [5], 5 mmHg; in assay [6], -9 mmHg. The “control BP” value in assay [7] was found to be 160 mmHg.
With `CCOC(=O)C(CNC(C)=O)c1cn(C(=O)OCC)c2ccccc12` (centres undefined), the BP in assay [1] was -49 mmHg; in assay [2] it was -22 mmHg; in assay [3], -18 mmHg; in assay [4] it was -3 mmHg; in assay [5], -3 mmHg; in assay [6], -18 mmHg. Also, the “control BP” value in assay [7] was 135 mmHg.
For the compound `COC(=O)C(CN)c1c[nH]c2cccc(Cl)c12.Cl` (centres undefined), the BP in assay [1] is listed as -10 mmHg; in assay [2], -9 mmHg; in assay [3], -8 mmHg; in assay [4], -7 mmHg; in assay [5], -9 mmHg; in assay [6], -20 mmHg. In addition, in assay [7], the “control BP” value is 131 mmHg.
As for `CCOC(=O)C(C)(N)Cc1c[nH]c2ccc(O)cc12` (centres undefined), the BP in assay [1] is 9 mmHg; in assay [2] it was 22 mmHg; in assay [3], 6 mmHg; in assay [4] it was -2 mmHg; in assay [5], -7 mmHg; in assay [6] it was 14 mmHg. Moreover, the “control BP” value in assay [7] is given as 142 mmHg.
For the compound `CCOC(=O)CC(c1nnn[nH]1)c1c[nH]c2cccc(Cl)c12` (centres undefined), the BP in assay [1] is on record as -35 mmHg; in assay [2], -2 mmHg; in assay [3], 4 mmHg; in assay [4], -4 mmHg; in assay [5], -12 mmHg; in assay [6], -5 mmHg. The “control BP” value in assay [7] was determined as 135 mmHg.
As for `COC(=O)C(CN)c1c[nH]c2ccc(OC)cc12.Cl` (centres undefined) [INDORENATE HYDROCHLORIDE], the BP in assay [1] is -82 mmHg; in assay [2], -10 mmHg; in assay [3], 2 mmHg; in assay [4] it was -85 mmHg; in assay [5], -71 mmHg; in assay [6] it was -38 mmHg. Also, the “control BP” value in assay [7] is given as 162 mmHg.
On to `N[C@@H](Cc1c[nH]c2ccccc12)C(=O)O` [TRYPTOPHAN], for which the BP is listed as -22 mmHg in assay [1]; -4 mmHg in assay [2]; 0 mmHg in assay [3]; -12 mmHg in assay [4]; -9 mmHg in assay [5]; -15 mmHg in assay [6]. In addition, the “control BP” value in assay [7] amounted to 165 mmHg.
